Consider eight compounds from ChEMBL document CHEMBL2203287, “Synthesis and biological evaluation of novel heterocyclic derivatives of combretastatin A-4” (Bioorg Med Chem Lett, 2012).

The nature of experiment [1]: Inhibition of sheep brain tubulin assembly compound incubated for 10 mins at 37 degC followed by 5 mins incubation at 0 degC by turbidimetry. Also on record: species or system Ovis aries.
The species entered for experiment [2] is Ovis aries. Kind of experiment: Inhibition of sheep brain tubulin assembly at 32 uM incubated for 10 mins at 37 degC followed by 5 mins incubation at 0 degC by turbidimetry.
For experiment [3], the system named is HaCaT. The experiment in a line: Induction of morphological changes in human HaCaT cells assessed as loss of radial distribution of structured microtubules at 10 '-6 M by confocal microscopy. The experiment is classed as functional, cell-based. The essentials:
(§1)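 Cells were fixed and immunostained for beta-tubulin with a monoclonal antibody, then detected with goat anti-mouse FITC secondary. Confocal optical sections were taken at ×63 objective magnification. Vehicle-treated controls were imaged in parallel.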

Experiment [4] deals with SKv-a. Kind of experiment: Induction of morphological changes in human SKv-a cells assessed as cell rounding at 10 '-6 M by confocal microscopy. The experiment is classed as functional, cell-based. The procedure, abridged: as §1
The subject of experiment [5] is HaCaT. Kind of experiment: Induction of morphological changes in human HaCaT cells assessed as cell detachment at 10 '-6 M by confocal microscopy. The class given is functional, cell-based. The procedure, abridged: as §1
Experiment [6] concerns SKv-a. The experiment in a line: Induction of morphological changes in human SKv-a cells assessed as cell detachment at 10 '-6 M by confocal microscopy. The experiment is classed as functional, cell-based. The procedure, abridged:
as §1

The test system of experiment [7] is HaCaT. The experiment in a line: Antiproliferative activity against human HaCaT cells assessed as cell viability by MTT assay. The experiment is classed as functional, cell-based. The procedure, abridged:
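MTT read-out of metabolic activity, taken as the number of viable cells remaining after 72 h continuous exposure of cultured keratinocytes.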

For experiment [8], the system named is SKv-a. The experiment in a line: Induction of microtubule depolymerization in human SKv-a cells at 10 '-6 M by confocal microscopy. The class given is cell-based.
The subject of experiment [9] is HaCaT. The experiment in a line: Induction of morphological changes in human HaCaT cells assessed as cell rounding at 10 '-6 M by confocal microscopy. The class given is functional, cell-based. The essentials: as §1
Experiment [10] relates to HaCaT. The experiment in a line: Induction of microtubule depolymerization in human HaCaT cells at 10 '-6 M by confocal microscopy. The experiment is classed as cell-based.
Experiment [11] can be described thus: Induction of morphological changes in human SKv-a cells assessed as loss of radial distribution of structured microtubules at 10 '-6 M by confocal microscopy. The experiment is classed as functional, cell-based. The essentials: as §1
Experiment [12] deals with HaCaT. Kind of experiment: Mitotic arrest in human HaCaT cells at 5 uM after 24 hrs using propidium iodide by flow cytometry. The experiment is classed as functional, cell-based. The procedure, abridged: (§2)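 Exponentially growing cells given 5×10^-6 M for 24 h, with 0.5% DMSO vehicle control. Cells detached with gentle Accutase, then stained in suspension with propidium iodide 0.05 mg/mL in citrate buffer with Nonidet P40 for 1 h at 4 °C. FACS on 20,000 cells for G1/S/G2/M distribution; run in triplicate.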

The subject of experiment [13] is SKv-a. The experiment in a line: Mitotic arrest in human SKv-a cells at 5 uM after 24 hrs using propidium iodide by flow cytometry. The class given is functional, cell-based. The essentials:
as §2

SMILES strings stand for the structures. The source made the active and inactive calls. The calls are words filed in the database; no cut-off is given here.

In experiment [1], `COc1cc([C@@H]2c3cc4c(cc3C[C@H]3COC(=O)[C@@H]32)OCO4)cc(OC)c1OC` [DESOXYPODOPHYLLOTOXIN] returned an IC50 of 1.7 µM.

As for `COc1cc(/C=C\c2cc3ccccc3[nH]2)cc(OC)c1OC`, the IC50 in experiment [1] was 21 µM.

As to `COc1cc(/C=C/c2cc3ccccc3o2)cc(OC)c1OC`, in experiment [2], the inhibition was determined as 23%.

For the compound `COc1cc2c(c(OC)c1OC)-c1ccc(OC)c(=O)cc1[C@@H](NC(C)=O)CC2` [COLCHICINE], the outcome in [3], in [4], in experiment [5], in experiment [6], in [8] and in [9] was Active. Besides, the result in experiment [10] and in [11] was Active. Besides, the IC50 in [7] came out at 12 nM.

Turning to `COc1cc(/C=C\c2cc3ccccc3o2)cc(OC)c1OC`, half-maximal inhibition in experiment [1] (IC50) required 9.6 µM.

Regarding `COc1cc(/C=C\c2cc3ccccc3s2)cc(OC)c1OC`, the result in experiment [3], in experiment [4], in experiment [5], in [6], in experiment [12] and in experiment [13] was Active. The outcome in experiment [8], in experiment [9], in experiment [10] and in experiment [11] was Active. The IC50 in [1] was found to be 2.6 µM; in experiment [7], 16 nM.

For the compound `COc1cc(/C=C/c2cc3ccccc3s2)cc(OC)c1OC`, the midpoint of inhibition in experiment [1], the IC50, lay at 8.4 µM. The result in experiment [12], in [13], in experiment [8] and in experiment [10] was Active.

For the compound `COc1ccc(/C=C\c2cc(OC)c(OC)c(OC)c2)cc1O` [COMBRETASTATIN A4], the IC50 in experiment [7] was found to be 1 nM. Moreover, the result in [8] and in experiment [10] was Active.
